Measurements pooled from the literature.
Compare with care: the assays were run in different laboratories.
Target: Protein kinase C alpha type (PRKCA, Homo sapiens, UniProt P17252)

Structure (SMILES)	observed	action	technique	concentration	quantity	result
COc1cc(Nc2cnc(C#N)c(O[C@H](C)CN(C)C)n2)ncc1-c1cnn(C)c1	enzyme activity	inhibitor	radiometric	10 µM	remaining activity	102%
Cn1c(=O)n(-c2ccc(C(C)(C)C#N)cc2)c2c3cc(-c4cnc5ccccc5c4)ccc3ncc21	enzyme activity	inhibitor	–	10 µM	remaining activity	87%
CS(=O)(=O)Nc1cccc(-c2csc(NC(=O)CSc3nc4nccnc4c(=O)n3CCc3ccccc3)n2)c1	enzyme activity	inhibitor	–	10 µM	inhibition	1%
C=CC(=O)Nc1cc(Nc2nccc(Nc3cc(Cl)c(F)cc3C(C)(C)O)n2)c(OC)cc1N1CC[C@@H](N(C)C)C1	enzyme activity	inhibitor	–	1 µM	inhibition	13%
Cc1[nH]c(/C=C2\C(=O)Nc3ccc(F)cc32)c(C)c1C(=O)N[C@H]1CCN(C(=O)N(C)C)C1	enzyme activity	inhibitor	–	0.1 µM	remaining activity	108%
Cc1sc(C(=O)NC2COC2)cc1-n1cc(NC(=O)Nc2c(F)cccc2Cl)cn1	enzyme activity	inhibitor	–	10 µM	remaining activity	95.9%
COc1cc(/C=C/C(=O)CC(=O)/C=C/c2ccc(O)c(OC)c2)ccc1O	enzyme activity	inhibitor	–	1 µM	activity vs control	106%
Cc1ccc(Nc2nccc(N(C)c3ccc4c(C)n(C)nc4c3)n2)cc1S(N)(=O)=O	enzyme activity	inhibitor	–	10 µM	inhibition	10%
CN(c1ncccc1CNc1nc(Nc2ccc3c(c2)CC(=O)N3)ncc1C(F)(F)F)S(C)(=O)=O	enzyme activity	inhibitor	–	1 µM	inhibition	28.4%
COc1cc2ncnc(Nc3ccc(Oc4ccccc4)c(C)c3C)c2cc1OC	enzyme activity	inhibitor	–	1 µM	inhibition	8%
O=C1Nc2ccc(Cl)cc2C1=Cc1cc(Cl)c(O)c(Cl)c1	cell-free assay	–	–	0.5 µM	remaining signal	105%
Cc1ccc(NC(=O)c2ccc(C)c(C(F)(F)F)c2)cc1C#Cc1nn(C2CCC(O)CC2)c2ncnc(N)c12 (stereo not shown)	cell-free assay	–	–	10 µM	remaining signal	110%
CC(C)(C)c1nc(-c2cccc(NS(=O)(=O)c3c(F)cccc3F)c2F)c(-c2ccnc(N)n2)s1	enzyme activity	inhibitor	radiometric	1 µM	remaining activity	100%
CN1CC(Oc2cnc(C#N)cc2-c2ccn3nc(NC(=O)C4CC4)cc3c2)C1	enzyme activity	inhibitor	–	1 µM	inhibition	2%
CCN(CC)c1ccc(C2=NNC(=O)CC2C)cc1[N+](=O)[O-] (stereo not shown)	enzyme activity	inhibitor	–	10 µM	remaining activity	21%
Cc1cc(NC(=O)c2cccc3cc(-c4cccc5[nH]nc(N)c45)ccc23)ccc1F	enzyme activity	inhibitor	–	0.1 µM	activity vs control	95%
FC(F)(F)Oc1cccc(-c2cnc3ccc(-c4ccncc4)nn23)c1	enzyme activity	inhibitor	radiometric	5 µM	activity vs control	91%
CCN(CC)CCNC(=O)c1c(C)[nH]c(/C=C2\C(=O)Nc3ccc(F)cc32)c1C	enzyme activity	inhibitor	–	1 µM	remaining activity	102%
CN(C)CCCn1cc(C2=C(c3c[nH]c4ccccc34)C(=O)NC2=O)c2ccccc21	cell-free assay	–	–	0.5 µM	remaining signal	6.27%
CC(C)c1ccc(NC(=O)c2cccs2)c(-c2nc3ccccc3[nH]c2=O)c1	enzyme activity	inhibitor	–	1 µM	activity vs control	100%
CNC(=O)c1cc(Oc2ccc(NC(=O)Nc3ccc(Cl)c(C(F)(F)F)c3)cc2)ccn1	cell-free assay	–	–	0.5 µM	remaining signal	96.8%
COc1cc(Cl)c(C(=O)N[C@@H](CN[C@H]2CC[C@@H](N)CC2)Cc2ccc(C#N)cc2)cc1-c1ccc(CN[C@H](C)c2ccc(C)cc2)o1	enzyme activity	inhibitor	–	1 µM	remaining activity	97%
